Compound activity as filed in PubChem.
ARFGAP1 inhibitor: inhibitors of rat ARFGAP1 GAP activity, primary screen, biochemical, fluorescence polarization, GDP tracer | 360,000 tested, 0.26% active | inhibition, % at 16.5 µM | ADP-ribosylation factor GTPase-activating protein 1 (Rattus norvegicus), Q62848 | Arfgap1-stimulated ARF1 GTP hydrolysis, GDP FP detection;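 active = inhibition above a per-plate limit, mean inhibition of low control wells plus 3 SD, cut at about 25% in these data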
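Material – truncated rat Arfgap1 GAP domain · Buffer or medium – HEPES-based buffer, pH 7.5 · Reagent – human ARF1(Δ1-17)-GTP substrate · Dosing – 16.5 µM single point, 1.26% DMSO · Schedule – GTP hydrolysis reaction 2 h at 25 °C · Technique – GDP detection by fluorescence polarization · Benchmarks – No-Arfgap1 wells (100%) versus DMSO full-reaction wells (0%) · Repeats – single replicate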
PAFAH1B2 FP inh: PAFAH1B2 enzyme inhibitors, primary screen, biochemical, fluorescence polarization, human; inhibition, % at 3.39 µM; Platelet-activating factor acetylhydrolase IB subunit alpha2 (Homo sapiens), P68402; recombinant PAFAH1B2, FP-rhodamine activity probe; 340,000 tested, 1.2% active; AID 492953, 2010;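 active = inhibition above the mean of all tested compounds plus 3 SD, cut at about 24% in these data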
ASAP1 inh: inhibitors of human ASAP1 ArfGAP activity, primary screen, biochemical, fluorescence polarization | ASAP1-stimulated ARF1 GTP hydrolysis, GDP FP detection | inhibition, % at 16.5 µM | 360,000 tested, 0.19% active | AID 624377, 2012; in the data active = inhibition above about 25%
pPAFAH FP inh: pPAFAH enzyme inhibitors, primary screen, biochemical, fluorescence polarization, human; Platelet-activating factor acetylhydrolase (Homo sapiens), Q13093; recombinant pPAFAH, FP-rhodamine probe fluorescence polarization; inhibition, % at 3.39 µM; 330,000 tested, 1.5% active; AID 463082, 2010;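 active = inhibition above the mean inhibition across the screen plus 3 SD, cut at about 25% in these data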;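 also: inhibitors block binding of the rhodamine activity-based probe so polarization drops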
Target sequence (Q13093 whole entry, looked up): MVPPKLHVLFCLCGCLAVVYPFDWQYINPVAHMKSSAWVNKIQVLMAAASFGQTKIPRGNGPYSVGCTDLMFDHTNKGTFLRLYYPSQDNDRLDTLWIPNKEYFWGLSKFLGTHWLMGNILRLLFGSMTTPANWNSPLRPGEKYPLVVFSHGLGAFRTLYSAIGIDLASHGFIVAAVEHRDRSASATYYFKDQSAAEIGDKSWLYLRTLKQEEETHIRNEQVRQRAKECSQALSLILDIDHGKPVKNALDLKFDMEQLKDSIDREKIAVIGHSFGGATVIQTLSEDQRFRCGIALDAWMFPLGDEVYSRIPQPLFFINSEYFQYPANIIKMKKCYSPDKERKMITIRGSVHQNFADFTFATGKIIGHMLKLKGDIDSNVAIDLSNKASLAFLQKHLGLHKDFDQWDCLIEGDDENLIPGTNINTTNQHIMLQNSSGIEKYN
PAFAH2 FP inh: PAFAH2 enzyme inhibitors, primary screen, biochemical, fluorescence polarization, human | Platelet-activating factor acetylhydrolase 2, cytoplasmic (Homo sapiens), Q99487 | recombinant PAFAH2, FP-rhodamine activity probe | inhibition, % at 3.39 µM | 340,000 tested, 0.99% active | AID 492956, 2010;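 active = inhibition above the mean over all tested compounds plus 3 SD, cut at about 30% in these data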;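 also: inhibitors block probe labeling of enzyme so polarization drops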
PAFAH1B3 FP inh: PAFAH1B3 enzyme inhibitors, primary screen, biochemical, fluorescence polarization, human | Platelet-activating factor acetylhydrolase IB subunit alpha1 (Homo sapiens), Q15102 | recombinant PAFAH1B3, FP-rhodamine probe | inhibition, % at 3.39 µM | 340,000 tested, 0.28% active | AID 492972, 2010;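 active = inhibition above the screen-wide average of all tested compounds plus 3 SD, cut at about 25% in these data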
Target sequence (Q15102 whole entry, looked up): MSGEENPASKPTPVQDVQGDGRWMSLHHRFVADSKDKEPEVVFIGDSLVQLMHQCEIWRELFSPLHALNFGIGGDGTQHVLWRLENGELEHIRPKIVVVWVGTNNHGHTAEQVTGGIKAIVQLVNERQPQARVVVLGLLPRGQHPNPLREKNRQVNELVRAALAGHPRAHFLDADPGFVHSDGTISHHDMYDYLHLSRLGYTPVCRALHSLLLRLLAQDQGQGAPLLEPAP
Hits are given with their value; – = inactive; · = no result shown. Rows were chosen to be rich in hits. Some 2.7% of all compounds tested hit in one or more screens of this group.

SMILES	ARFGAP1 inhibitor	PAFAH1B2 FP inh	ASAP1 inh	pPAFAH FP inh	PAFAH2 FP inh	PAFAH1B3 FP inh
Cc1ccc(NC(=S)NNC(=O)c2cccc([N+](=O)[O-])c2)cc1Cl	–	25	–	–	–	–
CCOC(=O)Nc1cc(=O)c([N+](=O)[O-])c(N)[nH]1	–	·	–	·	·	·
CC1(C)CC(=O)C=C(c2ccc(COC(=O)c3ccc(Br)cc3)cc2)C1=O	–	·	–	·	·	·
CN(C(=O)c1cccnc1)c1nnc(-c2cnccn2)s1	–	–	–	–	–	–
O=C1OC[C@@H]2CCCN2C(=O)[C@H](CC(=O)N(CCO)Cc2ccccc2)C/C=C\C[C@H]1Cc1ccc(F)cc1	–	33.0	–	–	–	–
O=C(/C=C/c1ccco1)c1ccc(NC(=O)C23CC4CC(CC(C4)C2)C3)cc1	–	–	–	32	–	–
Cc1cccc(NC(=O)COC(=O)Cc2cccs2)c1C	–	–	–	25	–	–
COc1ccc(Cl)cc1NC(=O)c1nnn(CC(=O)Nc2ccc(OC)c(OC)c2)c1N	–	–	–	–	–	–
COC/C=C/C1=CC2=CC(=O)C(C)(OC(=O)c3cnc4ccccc4n3)C(=O)C2=CO1 (stereo not drawn)	·	·	·	54.8	·	·
CCN1CCN(c2cc(C)c3cc(NC(=O)c4cc(OC)cc(OC)c4)ccc3n2)CC1	–	–	–	28.9	–	–
CC1CCCC(C)N1C(=O)CSc1nc(N)c(-c2ccccc2)c(=O)[nH]1 (stereo not drawn)	–	25	–	–	–	–
Cc1csc(NC(=O)CSc2sc3c(O)cc(=O)[nH]c3c2C#N)n1	–	–	–	33.2	37.3	–
Cc1cccc(N2CCN(C(=O)c3ccc4nccnc4c3)CC2C)c1 (stereo not drawn)	–	–	–	–	–	–
O=C(COC(=O)C12CC3CC(CC(Br)(C3)C1)C2)NNC(=O)c1ccccc1	–	52	–	–	–	–
CCc1cc2c(CN(C)Cc3ccccc3F)cc(=O)oc2cc1O	–	28.2	–	–	–	–
COc1ccc(CN2C[C@H](COCc3ccccc3)Oc3cccc(Oc4ccc(C(C)C)cc4)c3S2(=O)=O)cc1	–	·	–	·	·	·
Cc1ccc(N/N=C/c2c(O)cc(C)oc2=O)cc1	–	–	–	–	–	–
COc1cc(/C=N/Nc2ccccc2[N+](=O)[O-])cc(OC)c1O	–	–	–	–	–	–
COc1ccc(NS(=O)(=O)c2cccc(C(=O)NCC(c3cccs3)N3CCOCC3)c2)cc1 (stereo not drawn)	–	–	–	–	–	–
COc1ccc(OC)c(/C=N/NC(=O)c2cc3c(OC)cccc3[nH]2)c1	–	–	–	25	–	–
CCCCCCCCn1c(=O)c(C(=O)OCC)c(O)c2ccccc21	–	24	–	–	–	–
C#CCNC(=O)C[C@H]1C[C@@]2(C(=O)OC)C(=C[C@H](COCc3ccccc3)O[C@@H]2C)N(Cc2ccc3c(c2)OCO3)C1=O	–	·	–	·	·	·
CC1=C(C#N)C(=O)N(C2CCS(=O)(=O)C2)C(=O)/C1=C\c1ccco1 (stereo not drawn)	·	·	·	92.9	·	·
CCOC(=O)CSc1nnc(-c2ccccc2NC(=O)c2ccccc2)o1	–	–	–	–	–	–
O=S(=O)(c1ccc(F)cc1)N1CCN(C(=S)NCCc2ccccc2)CC1	–	24.4	–	–	–	–
SMILES	ARFGAP1 inhibitor	PAFAH1B2 FP inh	ASAP1 inh	pPAFAH FP inh	PAFAH2 FP inh	PAFAH1B3 FP inh
O=C1NC2(NN1c1ccccc1)C1CC3CC(C1)CC2C3 (stereo not drawn)	–	–	–	–	–	–
CCN(CC)CCCNC(=O)c1cc2cc(Cl)ccc2nc1N	–	·	–	·	·	·
COc1ccc(S(=O)(=O)Nc2ccc(Nc3ccccc3)cc2)cc1	–	·	–	27.1	·	·
O=S1(=O)CCOC[C@H](Cc2ccccc2)N1Cc1cccc(F)c1	–	–	–	–	–	–
COc1ccc(N2C[C@@]3(O)CC[C@@H](O)[C@@H](OC)[C@@H]3[C@@]2(C)[C@H](O)CC=C(C)C)cc1	–	·	–	·	·	·
CC(C)(C)OC(=O)N1CCC(CC2CC(c3cccc(Br)c3)=NO2)(C(=O)NCC2CCCCC2)CC1 (stereo not drawn)	–	–	–	–	–	–
Cc1nnc(-n2cccc2)s1	–	·	–	·	·	·
COc1ccc(N/C(=C\C(=O)c2ccccc2)c2ccccc2)cc1OC	–	·	–	·	·	·
C=CCN1[C@H](C)[C@H](c2ccccc2)Oc2cc(Br)ccc2S1(=O)=O	–	·	–	·	·	·
COc1ccccc1NC(=O)COC(=O)C12CC3CC(CC(Cl)(C3)C1)C2	–	–	–	–	–	–
CC(=O)c1ccc(Nc2nc3ccccc3nc2NS(=O)(=O)c2cccs2)cc1	–	–	–	26.9	–	–
CC1SC2(NC1=O)C1CC3CC(C1)CC2C3 (stereo not drawn)	–	28	–	–	–	–
Cc1ccc2nc(NC(=O)c3ccc(OCC4CCCO4)cc3)sc2c1 (stereo not drawn)	–	–	–	26.7	–	–
Cn1c(=S)[nH]c2sc3c(c2c1=O)CCC(C(C)(C)C)C3 (stereo not drawn)	–	44	–	–	–	–
COC1=C(N)C(=O)c2nc(C)ccc2C1=O	–	27	–	·	–	63
O=C(/C=C(\O)c1ccccc1)C(=O)NNC(=O)c1ccccc1	–	–	–	–	–	–
COc1cc2c3nnc(-c4ccc(F)cc4)c-3cn(Cc3ccc(F)cc3)c2cc1OC	–	–	–	–	–	–
Cc1c(Cl)cnc(NC(=O)COC(=O)c2ccc([N+](=O)[O-])s2)c1Cl	–	–	–	–	47.0	33.2
Cc1nc2c(nc1C)C(=O)c1ccccc1C2=O	–	–	–	·	–	–
CC1CCc2[nH]c3ccc(C(=O)N(C)CC(=O)Nc4ccccc4Br)cc3c2C1 (stereo not drawn)	–	–	–	–	–	–
O=C(Cc1ccccc1)NCCSCc1ccc(Cl)cc1	–	28.8	–	–	–	–
COc1cccc(CNC(=O)[C@H]2CCCN2C(=O)[C@H]2CCCN2C(=O)c2c(F)cccc2F)c1	–	·	–	·	·	·
CC(=O)c1sc(N/N=C\c2c(O)ccc3ccccc23)nc1C	–	–	–	34.3	–	–
CN(C)C1CN(Cc2cn(Cc3ccc(F)cc3)nn2)S(=O)(=O)C1 (stereo not drawn)	–	·	–	·	·	·
